Laboratory results taken from ChEMBL document CHEMBL3232735, “Pyrrolopyrimidine-inhibitors with hydantoin moiety as spacer can explore P4/S4 interaction on plasmin” (Bioorg Med Chem, 2014).

What was measured:
Plasma kallikrein = Plasma kallikrein (Homo sapiens, UniProt P03952); experiment: Inhibition of human plasma kallikerin using H-D-Phe-Pro-Arg-pNA (S-2302) peptide as substrate assessed as reduction of enzyme hydrolytic activity
Procedure, shortened: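 Plasma kallikrein activity on synthetic peptide substrate S-2302 at 0.2 mM, with and without inhibitor. Hydrolysis followed as absorbance at 405 nm. IC50 is the inhibitor concentration giving a 50% drop in absorbance compared with the uninhibited control under the same conditions.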

[1] = target: Urokinase-type plasminogen activator (Homo sapiens, UniProt P00749); experiment: Inhibition of human plasma urokinase using Glu-Gly-Arg-pNA (S-2444) peptide as substrate assessed as reduction of enzyme hydrolytic activity
Procedure, shortened: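 Urokinase hydrolysis of S-2444 at 0.1 mM, monitored by absorbance at 405 nm. IC50 defined as the inhibitor concentration that lowers absorbance by 50% compared with enzyme run under the same conditions without inhibitor.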

Plasminogen = Plasminogen (Homo sapiens, UniProt P00747); experiment: Inhibition of human plasmin using H-D-Val-Leu-LyspNA (S-2251) peptide as substrate assessed as reduction of enzyme hydrolytic activity
Chain of Plasminogen (P00747 97-580 limits assumed): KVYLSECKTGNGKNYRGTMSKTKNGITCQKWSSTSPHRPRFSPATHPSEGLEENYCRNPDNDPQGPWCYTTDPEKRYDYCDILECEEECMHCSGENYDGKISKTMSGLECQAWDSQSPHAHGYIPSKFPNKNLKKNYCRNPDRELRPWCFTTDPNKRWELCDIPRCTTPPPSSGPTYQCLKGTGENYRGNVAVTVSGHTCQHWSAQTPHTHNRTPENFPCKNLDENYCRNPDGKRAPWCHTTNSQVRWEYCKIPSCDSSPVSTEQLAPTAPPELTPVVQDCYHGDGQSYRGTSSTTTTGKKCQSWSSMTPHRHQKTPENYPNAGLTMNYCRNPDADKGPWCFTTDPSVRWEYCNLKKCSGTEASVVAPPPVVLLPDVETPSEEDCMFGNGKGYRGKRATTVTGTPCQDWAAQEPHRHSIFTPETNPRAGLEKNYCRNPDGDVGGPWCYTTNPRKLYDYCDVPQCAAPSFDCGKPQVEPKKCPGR
Chain of Plasminogen (P00747 581-810 limits assumed): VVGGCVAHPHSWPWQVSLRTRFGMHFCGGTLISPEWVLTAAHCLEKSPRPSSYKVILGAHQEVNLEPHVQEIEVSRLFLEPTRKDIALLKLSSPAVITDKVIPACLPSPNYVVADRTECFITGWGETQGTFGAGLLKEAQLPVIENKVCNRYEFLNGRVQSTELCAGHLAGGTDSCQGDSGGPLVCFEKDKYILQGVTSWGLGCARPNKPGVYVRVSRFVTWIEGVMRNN
Procedure, shortened: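 Plasmin activity was measured with 0.3 mM S-2251 as substrate and read as absorbance at 405 nm. IC50 is the inhibitor concentration cutting absorbance by 50% compared with the inhibitor-free control under the same conditions.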

Chain of Plasma kallikrein (P03952 20-390 limits assumed): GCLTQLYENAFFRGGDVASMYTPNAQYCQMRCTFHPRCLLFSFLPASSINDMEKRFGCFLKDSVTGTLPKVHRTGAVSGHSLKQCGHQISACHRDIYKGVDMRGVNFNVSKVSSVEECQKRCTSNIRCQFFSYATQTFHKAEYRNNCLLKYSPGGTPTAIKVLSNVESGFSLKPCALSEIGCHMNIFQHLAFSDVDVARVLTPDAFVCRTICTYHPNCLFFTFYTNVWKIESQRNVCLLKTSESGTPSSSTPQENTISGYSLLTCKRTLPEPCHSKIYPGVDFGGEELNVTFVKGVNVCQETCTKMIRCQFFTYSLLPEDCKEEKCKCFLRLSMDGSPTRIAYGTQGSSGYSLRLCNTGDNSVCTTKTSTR
Chain of Plasma kallikrein (P03952 391-638 limits assumed): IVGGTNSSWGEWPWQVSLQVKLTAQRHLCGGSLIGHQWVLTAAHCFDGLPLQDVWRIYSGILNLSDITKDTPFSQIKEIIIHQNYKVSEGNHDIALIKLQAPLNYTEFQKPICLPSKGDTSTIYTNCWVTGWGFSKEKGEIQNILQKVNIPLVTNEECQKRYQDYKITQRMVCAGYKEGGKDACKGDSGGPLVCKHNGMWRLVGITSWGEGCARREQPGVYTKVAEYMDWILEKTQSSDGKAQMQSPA

Structure (SMILES)	IC50 (Plasma kallikrein) [µM]	IC50 [1] [µM]	IC50 (Plasminogen) [µM]
Cn1c(CN2C(=O)CN(c3cccc(C(N)=O)c3)C2=O)cc2cnc(C(=O)N[C@H](C#N)CCCCN)nc21	> 1000	> 1000	100
Cn1c(CN2C(=O)CN(c3cccc(S(N)(=O)=O)c3)C2=O)cc2cnc(C(=O)N[C@H](C#N)CCCCN)nc21	> 1000	> 1000	220
Cn1c(CN2C(=O)CN(c3ccc(S(N)(=O)=O)cc3)C2=O)cc2cnc(C(=O)N[C@H](C#N)CCCCN)nc21	> 1000	> 400	260
Cn1c(CN2CC(=O)N(c3ccc(Oc4ccccc4)cc3)CC2=O)cc2cnc(C(=O)N[C@H](C#N)CCCCN)nc21	> 1000	> 1000	960
CC(=O)COc1ccc(N2CC(=O)N(Cc3cc4cnc(C(=O)N[C@H](C#N)CCCCN)nc4n3C)C2=O)cc1	> 1000	> 1000	250
COc1ccc(N2CC(=O)N(Cc3cc4cnc(C(=O)N[C@H](C#N)CCCCN)nc4n3C)C2=O)cc1	> 1000	> 1000	180
Cn1c(CN2C(=O)CN(c3ccc(Oc4ccc5ncccc5c4)cc3)C2=O)cc2cnc(C(=O)N[C@H](C#N)CCCCN)nc21	> 1000	> 400	> 250
Cn1c(CN2C(=O)CN(c3ccc(OCC(N)=O)cc3)C2=O)cc2cnc(C(=O)N[C@H](C#N)CCCCN)nc21	> 1000	> 1000	400
Cn1c(CN2C(=O)CN(c3ccc(OCc4ccncc4)c(C(N)=O)c3)C2=O)cc2cnc(C(=O)N[C@H](C#N)CCCCN)nc21	> 1000	> 1000	170
Cn1c(CN2C(=O)CN(c3ccc(OCC#N)cc3)C2=O)cc2cnc(C(=O)N[C@H](C#N)CCCCN)nc21	> 1000	> 1000	130
Cn1c(CN2C(=O)CN(c3ccc(F)cc3)C2=O)cc2cnc(C(=O)N[C@H](C#N)CCCCN)nc21	740	> 1000	130
Cn1c(CN2C(=O)CN(c3ccc(OCc4ccncc4)cc3)C2=O)cc2cnc(C(=O)N[C@H](C#N)CCCCN)nc21	> 1000	> 1000	87
Cn1c(CN2C(=O)CN(c3ccc(Oc4ccccc4)cc3)C2=O)cc2cnc(C(=O)N[C@H](C#N)CCCCN)nc21	> 1000	> 400	51
Cn1c(CN2C(=O)CN(c3ccc(C#N)cc3)C2=O)cc2cnc(C(=O)N[C@H](C#N)CCCCN)nc21	> 1000	> 1000	210
COc1ccc(Oc2ccc(N3CC(=O)N(Cc4cc5cnc(C(=O)N[C@H](C#N)CCCCN)nc5n4C)C3=O)cc2)cc1	> 1000	> 400	64
CCCc1ccc(N2CC(=O)N(Cc3cc4cnc(C(=O)N[C@H](C#N)CCCCN)nc4n3C)C2=O)cc1	> 1000	> 1000	330
Cn1c(CN2C(=O)CN(c3cccc(C#N)c3)C2=O)cc2cnc(C(=O)N[C@H](C#N)CCCCN)nc21	> 1000	> 1000	220
Cn1c(CN2C(=O)CN(c3ccc(Oc4ccccc4C(N)=O)cc3)C2=O)cc2cnc(C(=O)N[C@H](C#N)CCCCN)nc21	> 1000	> 1000	99
Cn1c(CN2C(=O)CN(c3ccc(Oc4ccccc4)c(C(N)=O)c3)C2=O)cc2cnc(C(=O)N[C@H](C#N)CCCCN)nc21	> 1000	> 1000	510
CN1CC(=O)N(Cc2cc3cnc(C(=O)N[C@H](C#N)CCCCN)nc3n2C)C1=O	> 1000	> 1000	> 1000
Cn1c(CN2C(=O)CN(c3ccc(C(N)=O)cc3)C2=O)cc2cnc(C(=O)N[C@H](C#N)CCCCN)nc21	> 1000	> 1000	160
